The source of these data is ChEMBL document CHEMBL1125790, “Spiro[fluoreneisothiazolidin]one dioxides: new aldose reductase and L-hexonate dehydrogenase inhibitors” (J Med Chem, 1991).

In the first assay the target is Aldo-keto reductase family 1 member A1 (Rattus norvegicus, UniProt P51635). The experiment in a line: In vitro inhibitory activity against L-Hexonate Dehydrogenase (L-HDH) from rat kidney (RK).
Sequence of Aldo-keto reductase family 1 member A1 (P51635 whole entry, looked up): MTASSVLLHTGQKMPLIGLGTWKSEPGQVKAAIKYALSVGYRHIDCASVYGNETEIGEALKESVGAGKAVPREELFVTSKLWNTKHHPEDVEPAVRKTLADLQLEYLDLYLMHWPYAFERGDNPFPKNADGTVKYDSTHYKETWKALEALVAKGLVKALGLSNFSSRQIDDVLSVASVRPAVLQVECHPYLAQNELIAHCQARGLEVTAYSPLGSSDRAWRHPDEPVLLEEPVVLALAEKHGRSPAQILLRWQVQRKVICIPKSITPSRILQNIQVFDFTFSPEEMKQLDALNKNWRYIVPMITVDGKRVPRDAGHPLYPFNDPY
Regarding `O=C1CC2(c3cc(F)ccc3-c3ccc(F)cc32)S(=O)(=O)N1`, the half-maximal inhibitory concentration (IC50) worked out at 27 nM. This counts as double-digit nanomolar.
With `O=C1NS(=O)(=O)CC12c1ccccc1-c1ccc(Cl)cc12` (centres undefined), the 50% inhibitory concentration (IC50) is 3510 nM. This IC50 is about 130-fold higher than that of the compound before.
Consider `O=C1CC2(c3ccccc3-c3ccc(F)cc32)S(=O)(=O)N1` (centres undefined), for which it took 151 nM to reach half-maximal inhibition (IC50).
Same read-out and setting: to `O=C1CC2(c3ccccc3-c3ccccc32)S(=O)(=O)N1` belongs 1750 nM; to `O=C1NS(=O)(=O)CC12c1ccccc1-c1ccc(F)cc12` (centres undefined), 2100 nM; to `O=C1CC2(C(=O)N1)c1cc(F)ccc1-c1ccc(F)cc12`, 9 nM.
Still for that read-out and setting: to `O=C1NS(=O)(=O)CC12c1ccccc1-c1ccccc12` belongs 4500 nM; to `O=C(O)Cc1nn(Cc2ccc(Br)cc2F)c(=O)c2ccccc12` [PONALRESTAT], 2400 nM; to `O=C1NC(=O)C2(N1)c1cc(F)ccc1-c1ccc(F)cc12`, 5 nM.
On the same count and under the same terms, the same measure for `O=C1CC2(c3ccccc3-c3ccc(Cl)cc32)S(=O)(=O)N1` (centres undefined): 105 nM.
`O=C1NS(=O)(=O)CC12c1cc(F)ccc1-c1ccc(F)cc12` gave an IC50 of 3750 nM.

A further assay addresses Aldo-keto reductase family 1 member B1 (Rattus norvegicus) (UniProt P07943). The experiment in a line: Selectivity as ratio of IC50 for rat lens and kidney […].
In the case of `O=C1CC2(c3cc(F)ccc3-c3ccc(F)cc32)S(=O)(=O)N1`, the Selectivity quotient worked out at 0.68.
For the compound `O=C1NS(=O)(=O)CC12c1ccccc1-c1ccc(Cl)cc12` (centres undefined), the Selectivity quotient stood at 675.
For `O=C1CC2(c3ccccc3-c3ccc(F)cc32)S(=O)(=O)N1` (centres undefined), the Selectivity quotient came to 1.12.
On the same count and under the same terms, the same measure for `O=C1CC2(c3ccccc3-c3ccccc32)S(=O)(=O)N1`: 1.09; for `O=C1NS(=O)(=O)CC12c1ccccc1-c1ccc(F)cc12` (centres undefined): above 5000; for `O=C1CC2(C(=O)N1)c1cc(F)ccc1-c1ccc(F)cc12`: 0.56.
Take `O=C1NS(=O)(=O)CC12c1ccccc1-c1ccccc12`: the Selectivity quotient was above 2000.
Still for that read-out and setting: to `O=C(O)Cc1nn(Cc2ccc(Br)cc2F)c(=O)c2ccccc12` [PONALRESTAT] belongs 0.008.
On the same count and under the same terms, the same measure for `O=C1NC(=O)C2(N1)c1cc(F)ccc1-c1ccc(F)cc12`: 1.8.
On the same count and under the same terms, to `O=C1CC2(c3ccccc3-c3ccc(Cl)cc32)S(=O)(=O)N1` (centres undefined) belongs 2.22; to `O=C1NS(=O)(=O)CC12c1cc(F)ccc1-c1ccc(F)cc12`, 1640.

For a further assay, the target named is Aldo-keto reductase family 1 member B1 (Rattus norvegicus, UniProt P07943). The experiment in a line: In vitro inhibition of Aldose reductase (AR) from rat lens (RL). In outline:
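Unfractionated rat lens supernatant (50–100 μg protein) run in the reverse direction: 50 mmol/L potassium phosphate pH 7.5, 12 mmol/L benzyl alcohol, 12 μmol/L oxidized 3-acetylpyridine adenine dinucleotide phosphate, room temperature. Reduced analogue formation followed fluorometrically at 365/480 nm. Same enzyme activity used for all inhibitors. IC50 from linear regression over the linear part of the dose–response curve.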
The compound `O=C1CC2(c3cc(F)ccc3-c3ccc(F)cc32)S(=O)(=O)N1` had an IC50 of 0.018 µM.
Same read-out and setting: to `O=C1NS(=O)(=O)CC12c1ccccc1-c1ccc(Cl)cc12` (centres undefined) belongs 2370 µM; to `O=C1CC2(c3ccccc3-c3ccc(F)cc32)S(=O)(=O)N1` (centres undefined), 0.169 µM; to `O=C1CC2(c3ccccc3-c3ccccc32)S(=O)(=O)N1`, 1.9 µM.
The same measure, in the same setting: the same measure for `COc1ccc2c(C(=S)N(C)CC(=O)O)cccc2c1C(F)(F)F` [TOLRESTAT]: 0.002 µM.
Turning to `O=C1NS(=O)(=O)CC12c1ccccc1-c1ccc(F)cc12` (centres undefined), the 50% inhibitory concentration (IC50) was above 10000 µM.
Turning to `O=C1CC2(C(=O)N1)c1cc(F)ccc1-c1ccc(F)cc12`, the half-maximal inhibitory concentration (IC50) stood at 0.005 µM.
`O=C1NS(=O)(=O)CC12c1ccccc1-c1ccccc12` came in with an IC50 above 10000 µM.
`O=C(O)Cc1nn(Cc2ccc(Br)cc2F)c(=O)c2ccccc12` [PONALRESTAT]: the IC50 was determined as 0.02 µM.
On the same count and under the same terms, the same measure for `O=C1NC(=O)C2(N1)c1cc(F)ccc1-c1ccc(F)cc12`: 0.009 µM; for `O=C1CC2(c3ccccc3-c3ccc(Cl)cc32)S(=O)(=O)N1` (centres undefined): 0.233 µM; for `O=C1NS(=O)(=O)CC12c1cc(F)ccc1-c1ccc(F)cc12`: 6150 µM.

A word on the IC50: it is the point on the concentration scale where inhibition reaches its midpoint.
